PKA-R2B act – activators of PKA-R2B holoenzyme, primary screen, biochemical, fluorescence polarization, Cy5-IP20, human | activation, % at 11.4 µM | AID 504700, 2011 | PKA-R2B holoenzyme dissociation; R2B truncated from residue 108, S112A mutant; 0% DMSO only, 100% 113 µM cGMP | cAMP-dependent protein kinase catalytic subunit beta (Homo sapiens) + cAMP-dependent … | hit rate 0.079% among 340,000;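 active means activation above a cutoff set at the mean over all compounds plus 3 SD, cut at about 18% in these data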;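 further: higher means more holoenzyme dissociation and a rise in polarization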
Target sequence (P31323 whole entry, looked up, other chains not shown, the tested form may be a part): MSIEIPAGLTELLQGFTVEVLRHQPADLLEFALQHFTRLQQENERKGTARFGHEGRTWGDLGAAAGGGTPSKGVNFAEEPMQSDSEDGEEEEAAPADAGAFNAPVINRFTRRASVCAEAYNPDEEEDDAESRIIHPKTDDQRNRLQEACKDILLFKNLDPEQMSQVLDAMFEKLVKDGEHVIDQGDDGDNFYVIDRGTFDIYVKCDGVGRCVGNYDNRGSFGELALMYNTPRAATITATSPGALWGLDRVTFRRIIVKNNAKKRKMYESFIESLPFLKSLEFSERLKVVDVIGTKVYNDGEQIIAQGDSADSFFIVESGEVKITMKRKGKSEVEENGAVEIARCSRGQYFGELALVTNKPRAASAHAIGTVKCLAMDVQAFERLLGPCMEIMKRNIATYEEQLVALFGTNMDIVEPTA
dFosB activator – activators of delta FosB homodimer, primary screen, biochemical, fluorescence polarization, TAMRA-CDK5 oligo, single point. hit rate 0.99% among 340,000. activation, % at 25 µM. AID 493131, 2011. purified delta FosB; percent of positive-control signal above neutral wells;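 active means mean activation above about 17%, with every replicate also reaching it, limit read from the data, passing the limit was not always enough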
NTR1 agonist – agonists of human NTR1, primary screen, imaging, U2OS cells, beta-arrestin-GFP, high content. Neurotensin receptor type 1 (Homo sapiens), P30989. NTR1-U2OS beta-arrestin-GFP spot imaging, agonist mode. activation, % at 20 µM. hit rate 0.17% among 330,000. AID 493036, 2011;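 active means activation at or above 40% of the spot to cytoplasm intensity ratio, with at least 20 cells analyzed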;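 further: 0% = DMSO without peptide and 100% = 100 nM NTR1 peptide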
CAL PDZ FP-1 – CAL PDZ peptide-binding inhibitors, primary screen, biochemical, fluorescence polarization, Cer-tagged CAL PDZ, HTS; Golgi-associated PDZ and coiled-coil motif-containing protein (Homo sapiens), Q9HD26; inhibition, % at 20 µM; purified CAL PDZ, TMR-peptide fluorescence polarization, 1 h; hit rate 0.02% among 330,000; AID 504414, 2011;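 active means highest replicate inhibition of at least 40%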;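 further: plate controls were DMSO neutral control wells for no effect and unlabeled competitor peptide control wells for full effect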
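Control set: unlabelled peptide and DMSO controls / Material: purified CerCALP PDZ construct / Timing: 1 h incubation at room temperature before polarization reading / Doses: 20 µM, one dose / Detection: fluorescence polarization (mP)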
CAL PDZ FP-2 – untagged CAL PDZ binding inhibitors, primary screen, biochemical, fluorescence polarization, HTS. Golgi-associated PDZ and coiled-coil motif-containing protein (Homo sapiens), Q9HD26. purified CAL PDZ, TMR-peptide fluorescence polarization, 1 h. inhibition, % at 24.9 µM. hit rate 0.92% among 300,000;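 active means mean inhibition of at least 30% with at least half of replicates also reaching 30%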;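 further: 0% = DMSO neutral control and 100% = excess unlabeled competitor peptide PRC23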
PKA-R1A activ – activators of PKA-R1A holoenzyme, primary screen, biochemical, fluorescence polarization, Cy5-IP20, bovine R1A, mouse PKAc; PKA-R1A dissociation; scaled: DMSO 0%, 113 µM cGMP 100%; AID 504707, 2011; activation, % at 11.4 µM; hit rate 0.083% among 340,000;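 active means percent activation above the mean of all tested compounds plus 3 SD, cut at about 19% in these data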;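 further: higher means more PKAc released from R1A so a rise in polarization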
Starred values were filed as active, the others as inactive; x = not tested or not shown; ! = not active in a repeat. An excerpt weighted towards active compounds, which were near 2% of everything screened.

SMILES	PKA-R2B act	dFosB activator	NTR1 agonist	CAL PDZ FP-1	CAL PDZ FP-2	PKA-R1A activ
O=C(c1ccc(-c2ccccc2)cc1)N1CCN(c2ccccn2)CC1	5	-11	6	-1	78*	-15
Cc1nnc2sc(SCC(=O)Nc3ccc(Cl)cc3)nn2c1=O	-4	-5	-1	15	37*	-13
COc1cc(OC)c2c(-c3ccccc3)cc(=O)oc2c1C(CCN1CCN(c2ccccc2)CC1)c1ccc(N(C)C)cc1 (centres undefined)	4	2	-4	-2	-1	0
CCn1c(=O)cc(SCC(=O)NCCCN2CCC(C)CC2)c2ccccc21	-10	-7	0	0	31*	12
CC(Oc1ccc(F)cc1Br)c1nc2ccccc2c(=O)[nH]1 (centres undefined)	-9	-6	0	-3	-4	4
Cc1cc(C)cc(NC(=O)C(=O)NCC2CCCN2S(=O)(=O)c2cccs2)c1 (centres undefined)	-10	5	1	-3	1	-3
C=CCn1c(SCC(=O)/C(C#N)=C(\C)N)nc2sc(CC)cc2c1=O	-4	9	2	0	40*!	-6
CCCC(=O)Nc1ccc(N2CCN(C(=O)CCC)CC2)cc1	0	-2	-2	-1	39*	-6
COc1cccc(/C=C/C(=O)c2cccc([N+](=O)[O-])c2)c1	-11	1	18	-1	8	-15
CCC(=O)c1ccc(OCC(=O)OCC(=O)Nc2ccc3c(c2)OCCO3)cc1	-4	-6	0	0	-3	-16
Cc1cccnc1NC(=O)CN1C(=O)COc2ccc(Cl)cc21	-12	5	0	0	-4	-7
CN(CCCC1CCCC1)C(=O)CC1C(=O)NCCN1Cc1ccc(F)cc1 (centres undefined)	0	-4	-1	-2	41*	8
Cc1ccc([N+](=O)[O-])c(OCCN2CCCCCC2)c1	0	0	0	-1	57*	-9
CCCC#Cc1ccc2c(c1)O[C@H](CN(C)C(=O)CC1CC1)[C@H](C)CN([C@@H](C)CO)S2(=O)=O	-5	x	x	x	x	-2
COC(=O)c1cn(C)c2ccc(S(=O)(=O)N(C)C3CCCCC3)cc2c1=O	-1	x	x	x	x	6
COc1ccc(-c2nc3ccccc3o2)cc1OC	-14	-27	2	44*	-4	-12
CC(=O)Nc1cc2cc(NS(=O)(=O)c3ccc(C)cc3)ccc2oc1=O	x	155*	3	-2	x	x
Cc1nnc(NC(=O)c2ccc(N3CCCC3=O)cc2)s1	-1	-3	-1	-3	-3	-11
CCOc1c(Nc2ccccc2O)c(=O)c1=O	-2	7	0	-1	4	-4
O=C(Nc1ccc(F)cc1)N1CCN(C/C=C/c2ccccc2)CC1	-4	-2	-3	-3	0	8
Fc1ccc(-n2c(-c3ccc4ccccc4n3)n[nH]c2=S)cc1Cl	-4	-9	-1	x	71*	-7
Cc1ncc([N+](=O)[O-])n1CC(=O)Nc1ccc(OC(F)(F)Cl)cc1	7	2	-1	1	-6	5
CN(NC(=O)c1ccccc1F)c1ccc([N+](=O)[O-])cn1	1	-3	0	-1	55*	2

Compound activity deposited in PubChem BioAssay by several laboratories.
